Three compounds from paper PMC5896666 (Drug Design, Development and Therapy, 2018) can be followed below.

Data set [1] concerns ROS production in EJ cells. The data set is described as follows: Intracellular reactive oxygen species detection. Type of data set: cell-based, human. Conditions: 1.0 μM, 24 h, DCFH-DA, fluorescence microplate reader. An outline of the steps: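 EJ cells, with or without 2 h pretreatment with 5 mM NAC, were given 1.0 μM test compound for 24 h. After PBS washes, loaded with 10 μM DCFH-DA for 30 min at 37 °C and washed again. Imaged by fluorescence microscopy and quantified on a plate reader (ex 485/em 520 nm). Values given as percent of control.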

In data set [2] the test system is EJ cells. Description: Annexin V-FITC/PI staining flow cytometry of apoptosis. Type of data set: cell-based, human. Conditions: for Percentage of apoptotic cells (Annexin V-FITC/PI flow cytometry) / Effect of caspase inhibitors on induced apoptosis: 1.0 μM, 24 h; for Percentage of apoptotic cells (Annexin V-FITC/PI flow cytometry): mean ± SD; for Effect of caspase inhibitors on induced apoptosis: with 20 μM Z-LEHD-FMK or z-DEVD-fmk (Ac-DEVD-CHO). The method in brief: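 EJ cells were seeded at 1×10^6 per well, left overnight, then given 1.0 μM test compound for 24 h. Some wells also received 20 μM caspase-3 (Ac-DEVD-CHO) or caspase-9 (Z-LEHD-FMK) inhibitor, or a 2 h pretreatment with 5 mM NAC. Harvested cells were stained with Annexin V-FITC/PI and read by flow cytometry for percent apoptotic cells. Mean ± SD of triplicates.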

For the next data set, the system named is caspase-3. Description: Caspase-3 activity measurement in cell lysates. In kind it is cell-based, human. Conditions: EJ cells, 1.0 μM, 24 h, vs control and TAT-treated cells. The method in brief:
(§1)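 EJ cells treated for 24 h with 1.0 μM test compound. Lysates were mixed with buffer containing pNA substrate added at 2 mM: Ac-DEVD-pNA for caspase-3, Ac-LEHD-pNA for caspase-9. Incubated 4 h at 37 °C in the dark, then absorbance read at 405 nm. Activity given as ratio of treated to untreated control cells.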

In the next data set the test system is Bcl-2. The data set is described as follows: Western blotting analysis of Bcl-2. Conditions: EJ cells, 1.0 μM, 24 h. In kind it is cell-based, human. The method in brief:
(§2)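 EJ cells received 1.0 μM test compound for 24 h, with or without 2 h pretreatment with 5 mM NAC. Lysed in RIPA with protease inhibitor; 30 μg protein (BCA) run on 10–12% SDS-PAGE and moved to PVDF. Blocked 30 min at room temperature in TBS, 0.1% Triton X-100, 5% milk. Primary antibody overnight at 4 °C, HRP secondary 1 h, ECL detection. GAPDH loading control.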
For orientation: In western blotting, separated proteins are transferred to a membrane and probed.

In data set [3] the test system is EJ cells. The data set is described as follows: AO/EB dual staining, morphological assessment of apoptotic cells. Type of data set: cell-based, human. Conditions: 1.0 μM, 24 h, mean ± SD. An outline of the steps: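 EJ cells (RPMI 1640, 10% FBS, 37 °C, 5% CO2) exposed to 1.0 μM test compound for 24 h, then trypsinised, pelleted and PBS-washed. Stained with 100 μg/mL AO and 100 μg/mL EB for 10 min at 4 °C in the dark. Scored by fluorescence microscopy for nuclear condensation and shrinkage. Apoptotic rate = apoptotic cells/total counted. Mean ± SD of triplicates.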

For another data set, the system named is Bax. The data set is described as follows: Western blotting analysis of Bax. Conditions: EJ cells, 1.0 μM, 24 h. In kind it is cell-based, human. The method in brief:
as §2

For data set [4], the system named is human bladder cancer EJ cell line. The data set is described as follows: Cell viability MTT assay. In kind it is cell-based. The method in brief: (§3)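 Cells seeded at 5×10^3 per well: EJ in RPMI 1640, SV-HUC-1 in F-12K, both with 10% FBS. Test compound came from 25 mmol/L DMSO stock diluted in serum-free medium or PBS. Series run at graded concentrations for 24 h, or at 1.0 μM over varying times. MTT added for 4 h at 37 °C, formazan dissolved in DMSO, A570 read. Viability relative to untreated (100%); ≥3 repeats.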
(Tetrazolium dyes change colour on reduction, which living cells bring about.)

Data set [5] has as its system EJ cells. Description: EdU incorporation assay. Conditions: 1.0 μM, 24 h, then 50 μM EdU 4 h. Type of data set: cell-based, human. An outline of the steps:
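EJ cells at 5×10^3 per well treated 24 h with 1.0 μM test compound, washed, then labelled with 50 μM EdU for 4 h at 37 °C in the dark. Fixed in 4% formaldehyde 15 min at room temperature, permeabilised in 0.5% Triton X-100 20 min. Apollo cocktail 30 min, Hoechst 33342 30 min, fluorescence microscopy. Mean ± SD of triplicates.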

The next data set relates to caspase-9. Description: Caspase-9 activity measurement in cell lysates. Conditions: EJ cells, 1.0 μM, 24 h, vs control and TAT-treated cells. In kind it is cell-based, human. An outline of the steps:
as §1

The subject of data set [6] is EJ cells. The data set is described as follows: Colony-formation assay. Type of data set: cell-based, human. Conditions: 1.0 μM, 24 h, then 10 days growth. The method in brief:
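EJ cells at 1×10^6 per well given 1.0 μM test compound for 24 h. Harvested and replated at 5×10^2 cells per well in fresh 10% FBS medium, then grown 10 days. Colonies fixed, stained with 1% crystal violet in 10% methanol and counted blinded under a microscope. Mean ± SD of triplicates.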

The subject of data set [7] is human immortalized uroepithelium cell line SV-HUC-1. The data set is described as follows: Cell viability MTT assay. Type of data set: cell-based. Conditions: SV-HUC-1 normal uroepithelium cells. An outline of the steps:
as §3

The nature of data set [8]: Equilibrium solubility assay. In kind it is physicochemical. Conditions: shake-flask, distilled water pH 7.0, 37°C, UV spectrophotometry; stayed at this level for 6-24 h.

With `CC(C)=CCC[C@]1(C)C=Cc2c(O)c3c(c(CC=C(C)C)c2O1)O[C@]12C(=C[C@@H]4C[C@H]1C(C)(C)O[C@@]2(C/C=C(/C)C(=O)O)C4=O)C3=O` [GA, Gambogic acid], in data set [1], the ROS production result is “substantially increased”. Besides, in the data set with EJ cells [2], the “Percentage of apoptotic cells (Annexin V-FITC/PI flow cytometry)” value was 21.3%±2.27% and the “Effect of caspase inhibitors on induced apoptosis” value is listed as “completely suppressed”. For the same compound, in the data set with caspase-3, the Caspase-3 activity entry is reported as “increased”. Moreover, in the data set with Bcl-2, the Bcl-2 protein level entry was “not affected”. For the same compound, the “Percentage of apoptotic cells (AO/EB)” value in the data set with EJ cells [3] is on record as 19.18%±4.35%. The Bax expression level result in the data set on Bax was “upregulated”. The “Concentration inducing clear cytotoxic effects” value in data set [4] (EJ cells, MTT) was found to be 1000 nM. Further, in data set [4] (Homo sapiens, EJ, 24 h, read-out: 50% inhibitory concentration (IC50)), the IC50 was found to be 4.95 µM. Moreover, in the data set with EJ cells [5], the “Number of EdU+ cells” value is “significantly reduced”. Besides, in the data set with caspase-9, the Caspase-9 activity result is on record as “increased”. In addition, the Colony growth entry in the data set with EJ cells [6] was “significantly decreased”. Further, in data set [7], the “Effect on cell viability” value is listed as “nearly unaffected”.
As to `CC(C)=CCC[C@]1(C)C=Cc2c(O)c3c(c(CC=C(C)C)c2O1)O[C@]12C(=C[C@@H]4C[C@H]1C(C)(C)O[C@@]2(C/C=C(/C)C(=O)N[C@@H](CS)C(=O)N[C@@H](Cc1ccc(O)cc1)C(=O)NCC(=O)N[C@@H](CCCNC(=N)N)C(=O)N[C@@H](CCCCN)C(=O)N[C@@H](CCCCN)C(=O)N[C@@H](CCCNC(=N)N)C(=O)N[C@@H](CCCNC(=N)N)C(=O)N[C@@H](CCC(N)=O)C(=O)N[C@@H](CCCNC(=N)N)C(=O)N[C@@H](CCCNC(=N)N)C(=O)N[C@@H](CCCNC(=N)N)C(=O)O)C4=O)C3=O` [GA-TAT], the “Stirring time at which solubility reached its peak” value in data set [8] turned out to be 4 h. Moreover, the ROS production entry in data set [1] was “significantly higher”. In the data set on EJ cells [2], the “Percentage of apoptotic cells (Annexin V-FITC/PI flow cytometry)” value is listed as 46.4%±4.86% and the “Effect of caspase inhibitors on induced apoptosis” value is given as “partially inhibited”. Also, in the data set on caspase-3, the Caspase-3 activity result was “further enhanced”. The Bcl-2 protein level result with Bcl-2 is “downregulated”. The “Percentage of apoptotic cells (AO/EB)” value with EJ cells [3] was 42.15%±5.23%. Moreover, the Bax expression level result in the data set with Bax was “upregulated”. In addition, the “Number of EdU+ cells” value in the data set with EJ cells [5] is “markedly less”. In addition, the Caspase-9 activity result with caspase-9 was “further enhanced”. Besides, the Colony growth result in the data set on EJ cells [6] is on record as “further reduced”. In data set [7], the “Effect on cell viability” value was “nearly unaffected”.
With `CC(=O)N[C@@H](CS)C(=O)O` [NAC, N-acetyl-L-cysteine], in the data set with EJ cells [2] (5 mM NAC in the absence of GA and GA-TAT), the “Effect on apoptosis, NAC treatment alone” value is listed as “did not significantly affect apoptosis”.
